Screening data: PubChem, several laboratories
NSD2 inh: NSD2 (human) methyltransferase inhibition; O96028; NSD2 peptide methylation, AlphaScreen, 120 min; inhibition, % at 12.5 µM; 310,000 tested, 0.54% active; in the data active = inhibition above about 50%
TDP2 inh: TDP2 (human) inhibition, absorbance primary screen | inhibition, % at 12.8 µM | 370,000 tested, 0.34% active | O95551 | recombinant TDP2, T5PNP hydrolysis, p-nitrophenol absorbance 415 nm;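 active = inhibition above the mean of all tested compounds plus 3 SD, set per campaign, cut at about 25% in these data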;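 also: 0% = DMSO with enzyme and 100% = buffer with substrate but no TDP2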
Target sequence (O95551 whole entry, looked up): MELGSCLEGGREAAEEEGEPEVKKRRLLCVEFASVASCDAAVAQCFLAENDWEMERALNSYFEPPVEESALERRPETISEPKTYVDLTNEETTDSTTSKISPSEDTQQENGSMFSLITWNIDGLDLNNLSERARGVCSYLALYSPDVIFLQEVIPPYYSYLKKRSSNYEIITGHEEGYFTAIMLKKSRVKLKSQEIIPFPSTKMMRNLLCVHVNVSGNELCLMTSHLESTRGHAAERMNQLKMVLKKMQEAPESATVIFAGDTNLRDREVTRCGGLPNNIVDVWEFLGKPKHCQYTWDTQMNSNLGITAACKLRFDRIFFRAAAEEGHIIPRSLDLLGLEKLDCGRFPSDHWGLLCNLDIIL
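Assay system: recombinant human TDP2 / Reagent: T5PNP substrate at 5 mM, a TopII-DNA adduct mimic / Measured by: epi absorbance from released p-nitrophenol / Evaluation: % inhibition relative to enzyme-containing and enzyme-free wells / Control set: enzyme-free and DMSO wells / Replicates: each compound tested once, singlicate / Schedule: enzyme reaction with compound for 2 h at 37 °C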
LEDGF integ inh: blocks HIV-1 LEDGF/p75-dependent DNA integration; TR-FRET IN-LEDGF/p75 DNA integration, Eu/Cy5; inhibition, % at 3.7 µM; 370,000 tested, 0.64% active; AID 743269;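 active = inhibition above the screen-wide mean plus 3 SD, cut at about 13% in these data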;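 also: signal is the Cy5 over europium emission ratio at 671 and 618 nm; 0% = plate median of compound wells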
UCH37 DUB inh: inhibitors of human deubiquitinating enzyme UCH37. Q9Y5K5. purified proteasome/UCH37, Ub-AMC cleavage fluorescence. inhibition, % (concentration not given with the values). 330,000 tested, 0.33% active. AID 588478;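 active = mean inhibition over replicate wells above about 20%, limit read from the data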;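 also: 0% = compound-free wells with enzyme and 100% = wells lacking proteasome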
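Material: Human UCH37 enzyme supplied as purified proteasome complex | Schedule: 30 min compound-proteasome preincubation then 25 min substrate reaction, room temperature | Detection: AMC fluorescence from Ub-AMC cleavage, excitation 355 nm, emission 460 nm | Benchmarks: Wells without proteasome as full block, compound-free enzyme plus substrate as uninhibited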
CASP6 VEID inh: caspase-6 (human) enzyme inhibition. P55212. purified caspase-6, Z-VEID-R110 cleavage fluorescence. inhibition, % at 12.5 µM. 350,000 tested, 0.53% active. AID 686996;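 active = mean inhibition across replicates at least about 35%, with every replicate also reaching that limit, limit read from the data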;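 also: 0% = median of neutral control wells and 100% = no fluorescence left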
Target sequence (P55212 24-179 limits assumed): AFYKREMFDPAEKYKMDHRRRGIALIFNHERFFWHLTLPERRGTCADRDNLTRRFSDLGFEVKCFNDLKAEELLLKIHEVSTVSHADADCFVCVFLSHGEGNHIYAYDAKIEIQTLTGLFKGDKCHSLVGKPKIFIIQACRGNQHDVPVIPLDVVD
Target sequence (P55212 194-293 limits assumed): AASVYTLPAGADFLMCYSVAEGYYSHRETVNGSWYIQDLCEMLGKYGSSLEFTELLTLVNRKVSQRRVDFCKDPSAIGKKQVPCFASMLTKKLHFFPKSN
* marks the source's active call; other numbers are inactive results; nt = no result given. Hits are enriched below; roughly 1.3% of the tested compounds scored in any of these assays.

SMILES	NSD2 inh	TDP2 inh	LEDGF integ inh	UCH37 DUB inh	CASP6 VEID inh
COc1ccc(-c2csc(Nc3ncccc3C)n2)cc1OC	0	-9	2	-1	nt
NC(=O)c1cc2cc(Cl)ccc2oc1=NNC(=O)c1cccs1	nt	nt	nt	1	nt
O=C(O)c1c2c(nc3ccc(S(=O)(=O)N4CCC(C(=O)NC5CCCCCC5)CC4)cc13)CCCC2	8	-7	-1	2	43*
CCOC(=O)C(=NNc1ccc(C)cc1)S(=O)(=O)c1ccc(Cl)cc1	nt	nt	nt	7	nt
O=C1NC(=O)C(=Cc2ccco2)S1	14	1	4	18	49*
COc1cc(C=NNS(=O)(=O)c2ccc3ccccc3c2)ccc1OCCN1CCOCC1	nt	nt	nt	2	nt
Cc1ccccc1C(=O)NCCn1cc(SCC(=O)NCC2CCCO2)c2ccccc21 (configuration not stated)	-2	6	1	0	41*
Cc1cc(N2C(=O)C(O)=C(C(=O)c3cc4ccccc4o3)C2c2ccc(Br)cc2)no1 (configuration not stated)	-4	5	1	nt	48*
Cc1onc(-c2ccccc2)c1C(=O)N(Cc1ccco1)Cc1cccs1	0	7	4	-2	47*
O=C(NN=Cc1ccsc1)c1cc(O)cc(O)c1	nt	nt	nt	7	nt
Cc1c(C#N)c(O)n(CCO)c(=O)c1N=Nc1ccc(S(N)(=O)=O)cc1	-1	-36	4	21*	9
COc1ccc(C(C)=NN=C(C)c2ccc(OC)cc2OC)c(OC)c1	nt	nt	nt	-1	nt
CC(C)(C)C(=O)ON=C1CCS(=O)(=O)c2sccc21	nt	nt	nt	5	nt
Cc1nc(C#N)c(NN=Cc2c(F)cccc2Cl)o1	nt	nt	nt	6	nt
CCOc1cc(C=NNS(=O)(=O)c2ccc(OC)cc2)ccc1OCCN1CCOCC1	nt	nt	nt	4	nt
COc1ccc(C(=O)ON=C(C)c2cccs2)cc1	nt	nt	nt	6	nt
O=C(NN=C/C(Br)=C/c1ccccc1)c1ccccc1F	nt	nt	nt	7	nt
CC[n+]1c(/C=C/N(C)c2ccccc2)oc2ccc(F)cc21	8	11	3	24*	nt
Cc1cc(C)c2c(N)c(C(=O)NN=Cc3ccccc3)sc2n1	nt	nt	nt	-60	nt
CC(=O)Nc1cccc(C(C)=NNS(=O)(=O)c2ccc(C)cc2)c1	nt	nt	nt	3	nt
O=C(O)c1ccccc1/C=N/NC(=O)c1cc(-c2ccco2)nc2ccccc12	28	9	4	nt	61*
CCNC(=O)C1CCCN(C(=O)c2ccccc2F)CC1 (configuration not stated)	1	-10	3	nt	-3
O=C(O)c1ccc(-n2c(-c3cc(C4CC4)[nH]n3)n[nH]c2=S)cc1	-2	-9	-2	5	1
C=CCC[C@H](Cc1ccc(F)cc1)C(=O)OC[C@H](Cc1c[nH]c2ccccc12)NC(=O)[C@@H](CC=C)CC(=O)NCCO	nt	-17	-2	25*	1
CCOC(=O)N1CCN(C(=O)Cn2nc(C)n3nc(-c4ccc(OC)cc4)cc3c2=O)CC1	2	-2	-4	-2	38*
SMILES	NSD2 inh	TDP2 inh	LEDGF integ inh	UCH37 DUB inh	CASP6 VEID inh
CC1CCCCC1NS(=O)(=O)c1ccc(S(=O)(=O)N2CCN(CCC#N)CC2)cc1 (configuration not stated)	nt	2	-3	2	45*
CC(C)(C)CN1CCNC(=O)C1CC(=O)N1CCN(c2ccccc2)CC1 (configuration not stated)	-1	4	0	-10	-1
CC(=O)OCC1=C(C(=O)O)N2C(=O)C(NC(=O)c3ccc(COc4ccc(Cl)cc4)o3)C2SC1 (configuration not stated)	9	1	2	2	60*
COC(=O)NN=Cc1c(C)[nH]n(-c2ccccc2)c1=O	nt	nt	nt	8	nt
CC(C)(C)OC(=O)CNC(=O)c1nc[nH]c1C(=O)N1CCc2ccccc2C1	nt	1	-1	31*	3
O=C(O)c1c2c(nc3ccc(S(=O)(=O)N4CCC(C(=O)NCc5ccc(Cl)cc5)CC4)cc13)CCCC2	1	7	0	2	65*
COC(=O)C1=C(C)N(C)C(=O)NC1c1cc2c(cc1[N+](=O)[O-])OCO2 (configuration not stated)	4	8	5	-1	4
CN(C(=O)c1ccc(NC(=O)Cc2cccc(NC(=O)C3CCN(C(=O)C4CCCC4)CC3)c2)cc1)C1CCCC1	nt	-12	3	22*	0
Cc1cccc(C)c1NC(=O)CN(C)CC(=O)Nc1ccccc1Oc1ccccc1	0	7	1	28*	0
C#CCOCCOCCOCCNc1nc(N2CCN(C(=O)[C@H](CCCN=C(N)N)n3cc(C(N)[C@@H](C)CC)nn3)CC2)nc(N2CCN(C(=O)[C@H](CCC(=O)O)n3cc([C@@H](N)CCCCN)nn3)CC2)n1 (some centres not stated)	nt	4	-1	33*	-204
Brc1ccc2nc(-c3ccco3)c(CC3CCCCC3)n2c1	nt	5	16*	nt	4
O=C(CN1C(=O)/C(=C\c2ccco2)SC1=S)Nc1ccc(O)cc1C(=O)O	nt	24	63*	9	73*
Cc1ccc([C@@H]2CC=C(C(=O)O)[C@H](c3ccc(C(C)(C)C)cc3)N2S(=O)(=O)c2ccc(C)cc2)cc1	nt	-5	5	8	46*
CCCCCN1C=CC=C/C1=C\C=C(C#N)C#N	-1	5	-3	16	0
CC(=NNC(=O)CNC(=O)c1ccncc1)c1ccc(C)cc1	nt	nt	nt	3	nt
Cc1ccc(C=Nc2ccccc2C(N)=O)o1	-4	-4	-6	-272	1
Cc1cc(C(=O)NN=Cc2cc(Br)ccc2OC(=O)c2ccccc2Cl)n[nH]1	nt	nt	nt	1	nt
O=C(NN=C1CCc2ccccc21)c1ccccc1O	nt	nt	nt	13	nt
CCCCNC(=S)NN=CC1=CCC2CC1C2(C)C (configuration not stated)	nt	nt	nt	1	nt
Cc1c(/C(O)=C2/C(=O)C(=O)N(CCN3CCOCC3)C2c2cccnc2)cnn1-c1ccccc1 (configuration not stated)	2	-13	2	22*	nt
Cc1ccc(C)c(S(=O)(=O)Nc2cc(SCC(=O)O)c(O)c3ccccc23)c1	nt	nt	nt	23*	nt
O=c1ccc(-c2ccc(S(=O)(=O)Nc3cccc([N+](=O)[O-])c3)s2)n[nH]1	5	-3	0	9	36*
COc1ccc(Cc2c(-c3ccco3)nc3c(C)cc(Br)cn23)c(C)c1	nt	2	-2	nt	39*
CC(C)C(OC(=O)C1=Cc2ccccc2OC1)C(=O)NCC1CCCO1 (configuration not stated)	nt	2	9	nt	47*
C(=NN1CCN(C(c2ccccc2)c2ccccc2)CC1)c1ccc2c(c1)OCO2	nt	nt	nt	3	nt
CCCCn1c(N)c(N(CCOC)C(=O)c2ccc(NC3CC3)c([N+](=O)[O-])c2)c(=O)[nH]c1=O	-4	-7	0	4	0
CC(C)(C)OC(=O)N1CCC(NC(=O)c2nc[nH]c2C(=O)N2CCN(C(=O)OC(C)(C)C)CC2)CC1	nt	12	-1	-2	-5
O=C1CC(c2ccco2)CC(O)=C1C=Nc1ccccc1-c1ccccc1 (configuration not stated)	3	-4	2	-20	-4
